The source made the active and inactive calls. The rule behind the calls is not given here.
Columns and labels:
[1] = Elevation of cytoplasmic calcium level in Fischer rat thyroid cells co-expressing YFP and human CFTR at 10 uM incubated for 5 mins by fluo-4 dye based fluorescence assay; assay type: ADME; conditions: thyroid cell
How it was run: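 FRT cells in 96-well plates loaded with Fluo-4 NW, pretreated 5 min with 10 μM compound or control; 100 μM ATP added as calcium agonist. Fluorescence followed in plate reader with syringe pumps. Representative of two to four experiment sets.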

HT-29 = assay: Increase of iodide influx in human HT-29 cells expressing YFP at 10 uM measured after 10 mins for 2 to 12 sec by fluorescence assay; assay type: functional, cell-based
How it was run: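 HT-29 cells expressing YFP halide sensor, 10 μM compound, for non-TMEM16A calcium-activated chloride channel. Plate reader fluorescence quenching after iodide addition (activation) or iodide plus ATP addition (inhibition); initial rate of iodide influx computed as linear measure of channel function. Representative of two to four experiment sets.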

[2] = Solubility of the compound in phosphate buffered solution; assay type: physicochemical
Homo sapiens [3] = organism: Homo sapiens; assay: Inhibition of ENaC in human primary bronchial epithelial cells assessed as effect on short-circuit current at 10 uM after 10 mins by voltage clamp method
How it was run: (§1)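 Primary human bronchial epithelial cells grown at air-liquid interface, mounted in Ussing chambers in symmetrical HCO3−-buffered solutions (95% O2/5% CO2, 37 °C), with Ag/AgCl electrodes. After 10 min preincubation with 10 µM compound, sequential additions were 20 µM amiloride, 20 µM forskolin, 10 µM CFTRinh-172 and 100 µM ATP. Traces represent two to four experiment sets.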

[4] = Cytotoxicity against Fischer rat thyroid cells assessed as effect on cell survival up to 10 uM after 8 hrs by alamar blue assay; assay type: cell-based
How it was run: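 FRT cells cultured overnight, then incubated 8 h with compound up to 10 μM; 33% DMSO as positive control. Viability read by Alamar Blue; mean ± SEM, n = 8.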

[5] = Elevation of forskolin-stimulated cAMP level in Fischer rat thyroid cells co-expressing YFP and human CFTR at 10 uM incubated for 10 mins by immunoassay; assay type: ADME, cell-based; conditions: thyroid cell
How it was run: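 FRT cells expressing wild-type CFTR in 12-well plates, PBS-washed, incubated 10 min with 10 μM compound without or with 90 nM forskolin; references were forskolin alone (90 nM, 20 μM) and 20 μM forskolin + 100 μM IBMX. Lysates assayed for cAMP by immunoassay; mean ± SEM, n = 4.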

Homo sapiens [6] = organism: Homo sapiens; assay: Inhibition of sodium/potassium pump in human primary bronchial epithelial cells assessed as effect on short-circuit current at 10 uM after 10 mins by voltage clamp method; how it was run: as §1
[7] = target: T1, Solute carrier family 12 member 2 (Homo sapiens) (UniProt P55011); assay: Inhibition of NKCC1 in human primary bronchial epithelial cells assessed as effect on short-circuit current at 10 uM after 10 mins by voltage clamp method
T1 sequence (whole entry): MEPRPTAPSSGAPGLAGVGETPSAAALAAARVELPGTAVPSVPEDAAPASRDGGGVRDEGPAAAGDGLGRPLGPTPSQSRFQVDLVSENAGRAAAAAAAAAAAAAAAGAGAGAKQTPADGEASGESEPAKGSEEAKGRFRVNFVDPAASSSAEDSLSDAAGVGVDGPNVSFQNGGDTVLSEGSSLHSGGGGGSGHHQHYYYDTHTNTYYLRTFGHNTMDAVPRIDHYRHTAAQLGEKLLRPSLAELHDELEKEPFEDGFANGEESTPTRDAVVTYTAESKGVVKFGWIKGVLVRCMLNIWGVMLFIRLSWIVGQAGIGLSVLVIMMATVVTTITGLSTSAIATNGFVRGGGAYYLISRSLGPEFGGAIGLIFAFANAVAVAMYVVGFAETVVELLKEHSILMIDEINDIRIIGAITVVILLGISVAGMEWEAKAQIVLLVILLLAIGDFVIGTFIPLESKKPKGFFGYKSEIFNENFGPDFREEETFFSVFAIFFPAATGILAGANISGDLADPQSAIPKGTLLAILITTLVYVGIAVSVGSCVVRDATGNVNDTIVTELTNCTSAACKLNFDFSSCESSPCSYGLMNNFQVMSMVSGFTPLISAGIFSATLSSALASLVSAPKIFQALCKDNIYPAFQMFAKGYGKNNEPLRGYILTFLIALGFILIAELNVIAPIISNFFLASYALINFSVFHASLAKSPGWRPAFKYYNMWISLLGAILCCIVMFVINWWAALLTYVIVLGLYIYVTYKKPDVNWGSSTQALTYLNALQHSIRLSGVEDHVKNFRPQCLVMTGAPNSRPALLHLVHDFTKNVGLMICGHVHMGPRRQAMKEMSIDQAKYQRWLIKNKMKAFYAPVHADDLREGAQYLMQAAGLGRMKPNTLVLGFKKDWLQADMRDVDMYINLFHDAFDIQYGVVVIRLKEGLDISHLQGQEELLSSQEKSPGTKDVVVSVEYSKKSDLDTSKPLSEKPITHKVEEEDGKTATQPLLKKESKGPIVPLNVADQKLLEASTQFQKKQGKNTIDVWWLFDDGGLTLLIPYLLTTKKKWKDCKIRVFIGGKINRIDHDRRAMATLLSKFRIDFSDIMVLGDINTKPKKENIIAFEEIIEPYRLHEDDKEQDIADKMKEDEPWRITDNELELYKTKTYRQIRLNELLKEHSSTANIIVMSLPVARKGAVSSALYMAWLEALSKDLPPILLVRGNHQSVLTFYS
How it was run: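 Primary human bronchial epithelial cultures (air-liquid interface) in Ussing chambers, symmetrical HCO3−-buffered solutions, 95% O2/5% CO2, 37 °C. After 10 min preincubation with 10 μM compound, sequential 20 μM amiloride, 20 μM forskolin, 10 μM CFTRinh-172, 100 μM ATP; short-circuit current recorded under voltage clamp.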

With `CCN(CC)c1nc(Nc2ccc3ncsc3c2)nc(OC(C(F)(F)F)C(F)(F)F)n1` the Activity [1] was “Non-Toxic”, the Activity (HT-29) was “inactive” and the solubility [2] was ≤ 10 µM. For the same molecule, the inhibition (Homo sapiens [3]) was “inactive”, the Activity [4] was “Non-Toxic” and the Activity [5] was “Non-Toxic”. For the same molecule, the inhibition (Homo sapiens [6]) was “inactive” and the inhibition [7] was “inactive”.

With `CNc1nc(Nc2ccccc2)nc(OCC(F)(F)C(F)F)n1` the Activity [1] was “Non-Toxic”, the Activity (HT-29) was “inactive” and the solubility [2] was ≤ 10 µM. The inhibition (Homo sapiens [3]) was “inactive”, the Activity [4] was “Non-Toxic” and the Activity [5] was “Non-Toxic”. For the same molecule, the inhibition (Homo sapiens [6]) was “inactive” and the inhibition [7] was “inactive”.

Reference: ChEMBL document CHEMBL3997791, “Nanomolar-Potency Aminophenyl-1,3,5-triazine Activators of the Cystic Fibrosis Transmembrane Conductance Regulator (CFTR) Chloride Channel for Prosecretory Therapy of Dry Eye Diseases” (J Med Chem, 2017)
